# Laboratory results: ChEMBL document CHEMBL1221286, “Development of methotrexate proline prodrug to overcome resistance by MDA-MB-231 cells” (Bioorg Med Chem Lett, 2010)
# Assays:
# [1] = tested on: MCF7; assay: Cytotoxicity against human MCF7 cells assessed as cell viability by XTT assay; type: functional, cell-based
# How it was run: (§1)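 Cells were seeded at 5 × 10^4 per well and grown 48 h at 37 °C, 5% CO2, before medium renewal. Drugs were added at a range of concentrations for 24 h. XTT was added for 4 h, then absorbance read at 490 nm against medium-only controls. Viability was plotted versus concentration to estimate EC50 (mean ± SD, n = 3).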
# [2] = tested on: MDA-MB-231; assay: Cytotoxicity against human MDA-MB-231 cells assessed as cell viability by XTT assay; type: functional, cell-based; how it was run: as §1
# [3] = tested on: Caco-2; assay: Cytotoxicity against human Caco-2 cells assessed as cell viability by XTT assay; type: functional, cell-based; how it was run: as §1
# [4] = Chemical stability of the compound in phosphate buffer saline of pH 7.4; type: physicochemical
# [5] = target: T1, Xaa-Pro dipeptidase (Homo sapiens) (UniProt P12955); assay: Activity of prolidase in human HeLa cells measured per gram of protein in presence of Cbz-pro; type: cell-based
# T1 sequence (whole entry): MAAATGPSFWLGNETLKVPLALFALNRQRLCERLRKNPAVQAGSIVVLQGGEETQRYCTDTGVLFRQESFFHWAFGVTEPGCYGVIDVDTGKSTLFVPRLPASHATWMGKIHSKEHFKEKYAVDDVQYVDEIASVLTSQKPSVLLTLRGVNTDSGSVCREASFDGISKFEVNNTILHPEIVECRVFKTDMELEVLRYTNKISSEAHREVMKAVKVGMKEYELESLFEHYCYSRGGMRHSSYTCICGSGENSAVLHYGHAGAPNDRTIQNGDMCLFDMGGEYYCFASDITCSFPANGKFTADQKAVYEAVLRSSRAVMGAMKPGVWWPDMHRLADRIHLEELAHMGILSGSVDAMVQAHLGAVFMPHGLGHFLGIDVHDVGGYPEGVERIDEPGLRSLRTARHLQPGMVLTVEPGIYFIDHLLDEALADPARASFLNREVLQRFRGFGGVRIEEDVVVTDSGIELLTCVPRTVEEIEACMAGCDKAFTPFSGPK
# How it was run: (§2)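 Cells were grown to 90% confluence, trypsinized, PBS-washed, and lysed in 1% Triton X-100/PBS. Lysate was spun 18,000 rpm, 30 min, 4 °C. Supernatant was activated 2 h at 37 °C with Tris–HCl/200 mM MnCl2/30 mM glutathione. 1 mM Pro-MTX was then added at 37 °C, sampled at 15, 30 and 60 min, and TFA-quenched. Proline was read colorimetrically; specific activity is per µg protein. Cbz-Pro inhibitor was equimolar.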
# [6] = target: T1, Xaa-Pro dipeptidase (Homo sapiens); assay: Activity of prolidase in human Caco-2 cells measured per gram of protein; type: cell-based; how it was run: as §2
# [7] = target: T1, Xaa-Pro dipeptidase (Homo sapiens); assay: Activity of prolidase in human HeLa cells measured per gram of protein; type: cell-based; how it was run: as §2
# [8] = target: T1, Xaa-Pro dipeptidase (Homo sapiens); assay: Activity of prolidase in human Caco-2 cells measured per gram of protein in presence of Cbz-pro; type: cell-based; how it was run: as §2
# [9] = organism: Sus scrofa; assay: Activity of pig kidney prolidase measured per gram of protein
# How it was run: (§3)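 Pro-MTX (1 mM) hydrolysed by porcine kidney prolidase at 40 °C. Enzyme was first activated 30 min at 40 °C in 50 mM Tris–HCl (pH 8.0) with 200 mM MnCl2 and 30 mM glutathione. Samples were taken at 15 min, 30 min and 1 h and quenched with equal volume 10% TFA. Released proline was assayed colorimetrically (Chinard's reagent, 90 °C 10 min, A495). Inhibitor runs added Cbz-Pro equimolar to substrate.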
# [10] = organism: Sus scrofa; assay: Activity of pig kidney prolidase measured per gram of protein in presence of Cbz-pro; how it was run: as §3
Compound,EC50 [1] [µM],EC50 [2] [µM],EC50 [3] [µM],Stability [4],Activity [5] [pmol/min],Activity [6] [pmol/min],Activity [7] [pmol/min],Activity [8] [pmol/min],Activity [9] [pmol/min],Activity [10] [pmol/min]
CN(Cc1cnc2nc(N)nc(N)c2n1)c1ccc(C(=O)N[C@@H](CCC(=O)O)C(=O)O)cc1 [METHOTREXATE],0.9,80,1.1,,,,,,,
CN(Cc1cnc2nc(N)nc(N)c2n1)c1ccc(C(=O)N[C@H](CCC(=O)O)C(=O)N2CCC[C@@H]2C(=O)O)cc1,5.2,11,5.6,Stable,0.19,0.42,0.35,0.28,19,8.15
